# Compound activity deposited in PubChem by several laboratories.
# KCNQ1 inh: inhibitors of human KCNQ1 potassium channel. CHO-K1 KCNQ1, FluxOR thallium flux fluorescence; active compounds read high. P51787. hit rate 1.3% among 310,000. B-score at 10 µM;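 active = compounds whose thallium flux B-score, printed positive for inhibition, exceeds three library SD while starting fluorescence stays within three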;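 note: channel opened by potassium depolarization with thallium stimulus after 20 min compound exposure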
# Cl transport mod: KCC2 (human) Cl- transport modulation. Q9H2X9. KCC2 cells, thallium flux FluoZin-2 fluorescence. B-score of Tl+ flux slope (higher = more flux/activation; lower = inhibition) at 10 µM. hit rate 2.2% among 190,000;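 active = thallium flux slope and its plate-corrected score both differing from the plate sample mean at a set confidence after two filtering rounds, in either direction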;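 note: slope of fluorescence scaled to starting intensity during 10 to 20 s after thallium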
# KCNQ1 act: human KCNQ1 channel potentiation or activation; P51787; CHO-K1 KCNQ1, thallium flux FluxOR fluorescence; active compounds read high; B-score at 10 µM; hit rate 0.35% among 310,000;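 active = fluorescence ratio B-score, a plate-corrected score, at least three library SD, with initial intensity B-score within 5 SD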
#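 System: Stable KCNQ1 CHO-K1 line | Incubation: 90 min dye loading and 20 min compound exposure, both at room temperature | Measure: Ratio B score | Medium: Assay buffer for compound exposure, DMSO matched across wells | Compound dosing: Single-concentration screen | Probe or stimulus: K+/Tl+ depolarizing stimulus | Measured by: Kinetic FluxOR fluorescence, 10 s baseline plus 110 s post-stimulus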
# KCNK3 inh: human KCNK3 channel inhibition, primary screen; B-score at 10 µM; CHO-KCNK3 thallium flux, FluxOR fluorescence; active compounds read low; hit rate 0.84% among 340,000; O14649;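 active = B-score under library mean minus 4 SD, starting fluorescence ratio at most library mean plus 5 SD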;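 note: more negative B-score means stronger inhibition of thallium flux through KCNK3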
# hERG protect: hERG (human) protection from proarrhythmic block | Q12809 | AID 1511 | hit rate 0.51% among 310,000 | CHO-hERG, FluxOR thallium flux, dofetilide IC70 present | activation (rescue from dofetilide block), less the hit threshold, % at 10 µM;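 active = activation above the mean of controls blocked by dofetilide plus 5 SD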;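 note: thallium influx through hERG after potassium depolarization seen as dye fluorescence rise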
# Target sequence (Q12809 whole entry, looked up): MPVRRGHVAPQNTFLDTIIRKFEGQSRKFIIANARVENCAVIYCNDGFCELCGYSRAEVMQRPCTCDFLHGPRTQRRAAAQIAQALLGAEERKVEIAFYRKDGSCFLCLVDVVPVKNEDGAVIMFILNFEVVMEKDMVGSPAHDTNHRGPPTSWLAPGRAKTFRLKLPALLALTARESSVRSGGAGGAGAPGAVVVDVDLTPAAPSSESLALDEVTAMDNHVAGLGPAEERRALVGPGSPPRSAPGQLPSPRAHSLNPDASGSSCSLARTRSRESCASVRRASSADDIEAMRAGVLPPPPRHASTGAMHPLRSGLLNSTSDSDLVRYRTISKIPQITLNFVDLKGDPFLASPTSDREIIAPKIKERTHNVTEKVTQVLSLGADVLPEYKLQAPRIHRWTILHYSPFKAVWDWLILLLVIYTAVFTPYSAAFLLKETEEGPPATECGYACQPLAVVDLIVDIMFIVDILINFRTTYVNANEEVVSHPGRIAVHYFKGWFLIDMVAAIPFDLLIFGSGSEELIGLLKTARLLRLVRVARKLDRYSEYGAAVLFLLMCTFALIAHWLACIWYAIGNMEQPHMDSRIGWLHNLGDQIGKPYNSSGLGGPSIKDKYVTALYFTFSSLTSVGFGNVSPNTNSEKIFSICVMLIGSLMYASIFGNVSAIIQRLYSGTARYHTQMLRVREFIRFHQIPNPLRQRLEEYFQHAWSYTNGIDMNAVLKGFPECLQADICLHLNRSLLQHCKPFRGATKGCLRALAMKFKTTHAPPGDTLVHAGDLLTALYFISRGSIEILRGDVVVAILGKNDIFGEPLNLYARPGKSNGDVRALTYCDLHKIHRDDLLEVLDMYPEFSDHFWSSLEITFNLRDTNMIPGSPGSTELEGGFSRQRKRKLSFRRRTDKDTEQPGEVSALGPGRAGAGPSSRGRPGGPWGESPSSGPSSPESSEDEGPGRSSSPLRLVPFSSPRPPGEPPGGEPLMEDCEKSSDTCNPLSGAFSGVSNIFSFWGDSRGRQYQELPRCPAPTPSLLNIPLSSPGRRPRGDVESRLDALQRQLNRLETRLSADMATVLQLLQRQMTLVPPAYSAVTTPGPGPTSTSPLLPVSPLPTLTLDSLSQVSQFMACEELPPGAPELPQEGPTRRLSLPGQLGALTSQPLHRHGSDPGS
# KCNK9 inh: inhibitors of human KCNK9 two-pore domain potassium channel. AID 488922. hit rate 1.2% among 310,000. HEK293 KCNK9, FluxOR thallium flux fluorescence; active compounds read low. B-score at 10 µM;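 active = ratio B-score over 3 SD below the library mean, with starting fluorescence within 5 SD of its mean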;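 note: negative B-score means less thallium flux so channel inhibition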
# KCC2 secondary: confirmation of human KCC2 transport modulators | shares compounds with Cl transport mod | HEK293-KCC2, thallium flux, FluoZin2 fluorescence; active compounds read high | normalised thallium flux (F/F0 slope) at 10 µM | hit rate 15% among 3,700 | AID 1713;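 active = thallium flux slope above the same plate's solvent-only control mean plus 3 SD; inconclusive = the two replicate wells disagree; inactive = no significant difference from solvent-only control wells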
# KCC2 bumet counter: thallium flux despite bumetanide block in KCC2 cells, secondary assay 3 | HEK293-KCC2 + bumetanide/ouabain, thallium flux FluoZin2; active compounds read high | shares compounds with Cl transport mod | AID 1714 | normalized thallium flux at 10 µM | hit rate 49% among 3,700;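 active = thallium entry rate above the same plate's blocked-transporter control wells by more than 3 SD; inconclusive = the two repeat wells disagree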;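 note: raw slope of fluorescence over initial fluorescence between 10 and 20 s after thallium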
# KCC2 secondary2: KCC2 (human) modulation, second secondary assay. normalized thallium flux at 10 µM. shares compounds with Cl transport mod. AID 1715. HEK293-KCC2, thallium flux FluoZin2 fluorescence; actives lie on both sides; F/F0 rise rate, 10–20 s post-thallium. hit rate 23% among 3,700;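 active = thallium flux slope more than 3 SD above or below the plate's solvent-only control mean, mostly below; inconclusive = the two repeat wells disagreed; inactive = no significant shift from solvent-only controls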;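 note: raw slope with 0.1% DMSO as baseline and bumetanide as block control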
# HEK counter1: acts in parental HEK cells, KCC2 counter-screen; hit rate 46% among 3,700; HEK293 parental cells, thallium flux FluoZin2, ouabain; baseline-ratio fluorescence slope, 10–20 s after thallium; shares compounds with Cl transport mod; thallium flux rate (normalised fluorescence) at 10 µM;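 active = thallium flux rate significantly above the same plate's solvent-only control wells, beyond their mean plus 3 SD; inconclusive = the two replicate wells gave conflicting results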
# KCC2 retest ouab: KCC2 (human) modulation, ouabain retest | shares compounds with Cl transport mod | HEK293-KCC2, thallium flux FluoZin2 fluorescence; bidirectional: low = inhibitor, high = activator | raw Tl+ flux slope (below DMSO = inhibition, above = activation) at 10 µM | hit rate 48% among 3,700 | AID 1717;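 active = thallium flux slope beyond 3 SD from same-plate DMSO control mean in most replicates, usually higher, sometimes lower; inconclusive = repeat tests gave conflicting results; inactive = no significant difference from controls in most replicates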;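 note: slope of initial-normalized fluorescence between seconds 10 and 20 after thallium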
# HEK293 Tl flux2: acts in parental HEK cells, second KCC2 counter-screen | shares compounds with Cl transport mod | thallium flux slope at 10 µM | hit rate 33% among 3,700 | AID 1718 | HEK293 parental, thallium flux FluoZin-2 fluorescence slope;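 active = thallium flux slope above the same plate's solvent-control mean plus 3 SD in both duplicate wells; inconclusive = duplicate wells that disagreed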;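 note: run without ouabain in cells lacking the KCC2 cotransporter; slope of fluorescence scaled to its starting value between 10 and 20 s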
# * marks the source's active call; other numbers are inactive results; i = inactive; ? = inconclusive; . = no result shown. A selection: hits, their analogues and other compounds. The true share with any hit is near 4.1%.
SMILES,KCNQ1 inh,Cl transport mod,KCNQ1 act,KCNK3 inh,hERG protect,KCNK9 inh,KCC2 secondary,KCC2 bumet counter,KCC2 secondary2,HEK counter1,KCC2 retest ouab,HEK293 Tl flux2
O=C1CC(N(O)C2CC(=O)N(Cc3ccccc3)C2=O)C(=O)N1Cc1ccccc1 (configuration not stated),i,.,i,i,-15,i,0.0051,0.0049,0.026*,0.0073,?,0.011
CC(=O)c1nn(-c2ccc(C(F)(F)F)cc2)c(=O)[nH]c1=O,i,.,i,i,0,i,.,.,.,.,.,.
O=C(COc1ccccc1)Nc1nnc(-c2ccc(Cl)s2)o1,i,.,i,i,-3,i,0.014*,0.022*,0.031,0.012*,0.025,0.012*
O=C(COc1cccc(Cl)c1)NNC(=S)Nc1ccccc1,i,2.6,i,i,-5,i,.,.,.,.,.,.
COc1cccc(-c2nnc(NC(=O)c3cccc(F)c3)o2)c1,i,33*,i,i,-8,i,?,0.1*,0.088*,0.085*,0.092*,0.083*
CC(C)(C)NC(=S)NNC(=O)[C@H]1C[C@@H]1c1ccccc1,i,0.026,i,i,-8,i,.,.,.,.,.,.
CS(=O)(=O)N(CC(=O)N/N=C/c1cc2c(cc1Br)OCO2)c1ccccc1Br,i,5.1*,i,i,-6,i,0.0075,0.0046,0.03,0.0077,0.019,0.011
COc1ccc(C(C[N+](=O)[O-])c2c(-c3ccccc3)cc3ccccn23)cc1OC (configuration not stated),i,-0.49,i,i,-16,i,.,.,.,.,.,.
CCc1cc2c(SCC(=O)C(C#N)=C3N(C)c4ccccc4N3C)ncnc2s1,i,.,i,i,-9,i,0.0079,0.0095*,0.03,0.007,0.015,0.0098
O=C(NCc1ccccc1)/C(=C\c1ccccc1)NC(=O)c1ccco1,i,.,i,i,-6,i,.,.,.,.,.,.
O=C(Cn1ccc2ccccc2c1=O)NCCC(=O)N1CCN(c2cccc(Cl)c2)CC1,i,-2.8*,i,i,-12,i,0.0073,0.0066,0.034,0.0073,?,0.011
COc1ccc(C(C)=O)cc1COC(=O)Cc1cc(OC)c(OC)c(OC)c1,i,.,i,i,-10,i,.,.,.,.,.,.
COc1ccc(-c2cn(Cc3ccc(C(N)=O)cc3)c(-c3ccncc3)n2)cc1,.,.,.,i,.,.,.,.,.,.,.,.
CC(=O)OCC(=O)C1CCC2C3CC=C4CC(O)CCC4(C)C3CCC12C (configuration not stated),.,.,.,i,.,.,.,.,.,.,.,.
O=C(Cn1cnc2c(nnn2Cc2ccc(F)cc2)c1=O)N1CCN(c2ccccc2)CC1,i,.,i,i,-15,i,0.0068,0.0044,0.024*,0.0076,?,0.011
Cc1cccc(NC(=O)COC(=O)CC2CCCC2)c1C,.,.,.,i,.,.,.,.,.,.,.,.
CC(=O)N1c2c(cc(Br)cc2S(=O)(=O)NCc2cccnc2)CC1C (configuration not stated),i,-0.68,i,i,-3,i,.,.,.,.,.,.
C/C(=N\NC(=S)Nc1ccc(F)cc1)C1CC1,i,8.4*,i,i,-12,i,0.0075,0.024*,0.036,0.018*,0.028*,0.022*
CC1CCCN(S(=O)(=O)c2ccc(NC(=O)CCN3C(=O)c4ccccc4C3=O)cc2)C1 (configuration not stated),i,0.023,i,i,-6,i,0.0097,?,0.033,0.0078,0.021,0.011
O=C1NC[C@H](Cc2ccccc2)N(C[C@H]2CCCN2C[C@H](Cc2ccc(O)cc2)N2C[C@H](Cc3ccc(O)cc3)N(CC3CCCCCC3)C(=O)C2=O)C1=O,.,.,.,i,.,.,.,.,.,.,.,.
CC1CN(C(=O)CCC(=O)NCc2ccc(Cl)cc2)c2ccccc2O1 (configuration not stated),i,.,i,i,-14,i,.,.,.,.,.,.
O=C1NC2(CCCCC2)OC12CCCCC2,.,.,.,i,.,.,.,.,.,.,.,.
Cc1cc(C)c2nc(N3CCC(C(=O)N4CCCC4)CC3)sc2c1,i,.,i,i,-13,i,?,0.0057,0.034,0.0041,0.015*,0.011
Cc1c(C(=O)Nc2c(C)n(C)n(-c3ccccc3)c2=O)oc2ccc(Cl)cc12,i,.,i,i,-8,i,.,.,.,.,.,.
COc1cc(OC)cc(C(=O)NC(=S)N2CCCCCC2)c1,i,74*,i,i,10*,i,0.034*,0.11*,0.04*,0.062*,0.083*,0.021*
SMILES,KCNQ1 inh,Cl transport mod,KCNQ1 act,KCNK3 inh,hERG protect,KCNK9 inh,KCC2 secondary,KCC2 bumet counter,KCC2 secondary2,HEK counter1,KCC2 retest ouab,HEK293 Tl flux2
COC(=O)c1ccc2c(=O)n(-c3ccccc3)c(=S)[nH]c2c1,i,11*,i,i,-9,i,0.018,0.022*,0.034,0.021*,0.025*,0.023*
O=S(=O)(c1ccccc1)N1CCN(C(c2ccccc2)c2ccc(OC(F)(F)F)cc2)CC1 (configuration not stated),i,.,i,i,-3,i,.,.,.,.,.,.
Cc1ccsc1C(=O)Nc1nnc(-c2ccco2)o1,i,.,i,i,-12,i,0.013*,0.026*,0.032,0.015*,0.03*,0.011*
C[C@@H]1NC(=O)N[C@@H]1CCCCCC(=O)O,i,.,i,i,-7,i,.,.,.,.,.,.
O=C(c1ccc2ccccc2c1)N1CCN(c2ccc(O)cc2)CC1,i,-3.7*,i,i,-18,i,0.01,0.0062,0.033,0.0082,0.019,0.012
COc1ccc(C(=O)NC(=S)NCc2ccco2)cc1,i,6.8*,i,i,-8,i,0.011,0.015*,0.032,?,?,0.012
Cc1ccccc1NC(=O)CCN1C(=O)CSC1=O,i,0.0026,i,i,-10,i,.,.,.,.,.,.
O=C(CSc1nc(-c2ccc(F)cc2)cs1)N1CCN(C(=O)c2ccco2)CC1,i,-3.1*,i,i,-17,i,0.0074,0.0061,0.029,0.0061,0.015*,0.009
O=C(CSc1nc2ccccc2n1Cc1ccccc1)N/N=C/c1ccccc1C(=O)O,i,-0.4,i,i,-7,i,.,.,.,.,.,.
